# Columns and labels:
# [1] = system: MV4-11; assay: Antiproliferative activity against human MV4-11 cells after 72 hrs by Celltiter-Glo assay; type: functional; conditions: MV4-11, 72 h
# Method in brief: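 Cells seeded at 3000/well in 96-well plates, exposed to serially diluted compound for 72 h at 37 °C, 5% CO2. Viability read by CellTiter-Glo luminescence and normalized to DMSO control. GI50 derived from curve fit, mean of three independent measurements. Culture media: DMEM/10% FBS for adherent lines; IMDM for MV4-11 and MEC-1/2; RPMI 1640 for suspension lines and CHL.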
# [2] = Tmax in Sprague-Dawley rat at 20 mg/kg, po by LC-MS/MS analysis; type: ADME, organism-based; conditions: in vivo
# [3] = AUC (0 to t) in Sprague-Dawley rat at 3 mg/kg, iv by LC-MS/MS analysis; type: ADME, organism-based; conditions: in vivo
# Method in brief: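 Non-compartmental PK. Male SD rats 190-210 g, mice and beagle dogs acclimatized one week, fasted 12 h with water, split into iv and po groups (mice 48, rats 6, dogs 6). iv 3/3/2 mg/kg (mice/rats/dogs); po 10/20/10 mg/kg; vehicle DMSO in 5% glucose water. Blood at 2 or 5 to 720 min; plasma protein-precipitated with methanol, caffeine internal standard, LC-MS/MS.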
# [4] = system: Tyrosine-protein kinase ABL1 (Homo sapiens), P00519 [F317I]; assay: Binding affinity to human non-phosphorylated ABL1 F317I mutant (S229 to K512 residues) expressed in mammalian expression system assessed as remaining unbound target protein level at 1000 nM by Kinomescan method relative to control
# Method in brief: (§1)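 KINOMEscan competition-binding profiling across the panel of 468 kinases and mutants, with inhibitor tested at 1 μM. Binding is expressed as percent of control, with DMSO as the reference control.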
# [5] = biological target: Cyclin-dependent kinase 4 (Homo sapiens) (UniProt P11802); assay: Binding affinity to wild-type human full length CDK4 (M1 to E303 residues) expressed in mammalian expression system assessed as remaining unbound target protein level at 1000 nM by Kinomescan method relative to control
# Method in brief: (§2)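 KINOMEscan competitive binding profile at 1 μM inhibitor. Remaining target binding reported as percent of DMSO control.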
# [6] = biological target: Casein kinase II subunit alpha (Homo sapiens) (UniProt P68400); assay: Binding affinity to wild-type human full length CSNK2A1 (M1 to Q391 residues) expressed in mammalian expression system assessed as remaining unbound target protein level at 1000 nM by Kinomescan method relative to control; method in brief: as §2
# [7] = system: Epidermal growth factor receptor (Homo sapiens), P00533 [UNDEFINED MUTATION]; assay: Binding affinity to human partial length EGFR L747-S752del/P753S mutant expressed in bacterial expression system assessed as remaining unbound target protein level at 1000 nM by Kinomescan method relative to control; method in brief: as §1
# Epidermal growth factor receptor (Homo sapiens), P00533 [UNDEFINED MUTATION], sequence (P00533 whole entry, looked up, stated change not applied, the tested form may be a part): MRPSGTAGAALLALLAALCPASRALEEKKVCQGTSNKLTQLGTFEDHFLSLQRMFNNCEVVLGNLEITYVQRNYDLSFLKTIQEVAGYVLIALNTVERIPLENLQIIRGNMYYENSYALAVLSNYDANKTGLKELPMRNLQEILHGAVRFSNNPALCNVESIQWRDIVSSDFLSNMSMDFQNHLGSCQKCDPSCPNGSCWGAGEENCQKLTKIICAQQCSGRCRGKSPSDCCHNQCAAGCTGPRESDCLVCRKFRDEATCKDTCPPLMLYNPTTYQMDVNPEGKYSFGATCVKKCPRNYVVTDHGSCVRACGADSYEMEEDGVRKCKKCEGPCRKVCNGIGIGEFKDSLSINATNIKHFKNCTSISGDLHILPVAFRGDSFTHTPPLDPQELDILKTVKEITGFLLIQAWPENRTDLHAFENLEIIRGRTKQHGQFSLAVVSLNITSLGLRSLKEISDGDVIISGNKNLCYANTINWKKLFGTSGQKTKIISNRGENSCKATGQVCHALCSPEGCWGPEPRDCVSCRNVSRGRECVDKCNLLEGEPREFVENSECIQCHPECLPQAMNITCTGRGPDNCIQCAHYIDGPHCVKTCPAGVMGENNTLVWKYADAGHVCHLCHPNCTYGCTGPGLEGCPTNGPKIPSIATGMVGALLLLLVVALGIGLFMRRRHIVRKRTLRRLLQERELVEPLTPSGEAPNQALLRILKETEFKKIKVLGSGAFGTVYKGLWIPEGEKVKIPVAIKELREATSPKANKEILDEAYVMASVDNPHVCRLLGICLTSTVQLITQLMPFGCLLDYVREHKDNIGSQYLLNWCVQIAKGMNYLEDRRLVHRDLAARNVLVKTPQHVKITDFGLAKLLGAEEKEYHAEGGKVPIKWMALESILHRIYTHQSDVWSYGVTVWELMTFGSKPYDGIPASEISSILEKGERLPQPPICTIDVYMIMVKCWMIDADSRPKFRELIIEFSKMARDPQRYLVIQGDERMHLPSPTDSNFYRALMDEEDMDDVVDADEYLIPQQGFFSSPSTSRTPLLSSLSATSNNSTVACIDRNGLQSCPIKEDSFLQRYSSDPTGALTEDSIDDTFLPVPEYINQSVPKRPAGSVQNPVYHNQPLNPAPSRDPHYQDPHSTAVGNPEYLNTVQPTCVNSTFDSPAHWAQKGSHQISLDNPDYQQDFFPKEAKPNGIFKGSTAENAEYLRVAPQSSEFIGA
# [8] = biological target: Ephrin type-A receptor 2 (Homo sapiens) (UniProt P29317); assay: Binding affinity to wild-type human partial length EPHA2 (T593 to V891 residues) expressed in bacterial expression system assessed as remaining unbound target protein level at 1000 nM by Kinomescan method relative to control
# [9] = system: Receptor-type tyrosine-protein kinase FLT3 (Homo sapiens), P36888 [D835H]; assay: Binding affinity to human partial length FLT3 D835H mutant (V592 to Y969 residues) expressed in bacterial expression system assessed as remaining unbound target protein level at 1000 nM by Kinomescan method relative to control; method in brief: as §1
# [10] = system: Receptor-type tyrosine-protein kinase FLT3 (Homo sapiens), P36888 [R834Q]; assay: Binding affinity to human partial length FLT3 R834Q mutant (V592 to Y969 residues) expressed in mammalian expression system assessed as remaining unbound target protein level at 1000 nM by Kinomescan method relative to control; method in brief: as §1
# [11] = biological target: Interleukin-1 receptor-associated kinase 1 (Homo sapiens) (UniProt P51617); assay: Binding affinity to wild-type human partial length IRAK1 (R194 to S712 residues) expressed in mammalian expression system assessed as remaining unbound target protein level at 1000 nM by Kinomescan method relative to control
# Interleukin-1 receptor-associated kinase 1 (Homo sapiens), sequence (P51617 whole entry, looked up, the tested form may be a part): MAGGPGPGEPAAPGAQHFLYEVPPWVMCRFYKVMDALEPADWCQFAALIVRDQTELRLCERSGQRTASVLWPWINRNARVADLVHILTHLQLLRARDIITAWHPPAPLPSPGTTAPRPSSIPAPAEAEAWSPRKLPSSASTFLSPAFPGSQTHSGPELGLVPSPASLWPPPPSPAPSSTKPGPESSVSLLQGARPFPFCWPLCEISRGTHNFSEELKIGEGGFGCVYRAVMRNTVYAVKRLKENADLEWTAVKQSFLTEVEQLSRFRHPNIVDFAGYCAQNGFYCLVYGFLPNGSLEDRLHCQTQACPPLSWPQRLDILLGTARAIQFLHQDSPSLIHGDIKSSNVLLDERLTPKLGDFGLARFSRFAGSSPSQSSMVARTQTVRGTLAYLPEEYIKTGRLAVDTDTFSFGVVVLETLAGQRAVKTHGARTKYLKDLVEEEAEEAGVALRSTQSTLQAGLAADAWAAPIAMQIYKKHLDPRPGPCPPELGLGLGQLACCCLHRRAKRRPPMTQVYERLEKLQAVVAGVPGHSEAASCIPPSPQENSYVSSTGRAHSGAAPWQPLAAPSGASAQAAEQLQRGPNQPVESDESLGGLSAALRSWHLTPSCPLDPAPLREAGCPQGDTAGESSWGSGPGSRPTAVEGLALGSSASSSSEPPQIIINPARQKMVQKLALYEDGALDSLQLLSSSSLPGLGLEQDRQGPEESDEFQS
# Method in brief: (§3)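 KINOMEscan binding panel of 468 kinases/mutants. Inhibitor was tested at a single concentration of 1 μM. Binding is reported as percent of control, defined relative to a DMSO control.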
# [12] = biological target: MAP kinase-activated protein kinase 2 (Homo sapiens) (UniProt P49137); assay: Binding affinity to wild-type human partial length MAPKAPK2 (V48 to D345 residues) expressed in bacterial expression system assessed as remaining unbound target protein level at 1000 nM by Kinomescan method relative to control; method in brief: as §3
# [13] = biological target: Serine/threonine-protein kinase 4 (Homo sapiens) (UniProt Q13043); assay: Binding affinity to wild-type human full length MST1 (M1 to F487 residues) expressed in bacterial expression system assessed as remaining unbound target protein level at 1000 nM by Kinomescan method relative to control
# Method in brief: (§4)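 KINOMEscan competition binding profile across a panel of 468 kinases and mutants, with the inhibitor tested at a single concentration of 1 μM. Binding is reported as percent of control, meaning signal relative to a DMSO control.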
# [14] = biological target: Serine/threonine-protein kinase PAK 4 (Homo sapiens) (UniProt O96013); assay: Binding affinity to wild-type human partial length PAK4 (Q144 to R438 residues) expressed in bacterial expression system assessed as remaining unbound target protein level at 1000 nM by Kinomescan method relative to control; method in brief: as §3
# [15] = biological target: Phosphatidylinositol 3-kinase C2 domain-containing subunit gamma (Homo sapiens) (UniProt O75747); assay: Binding affinity to wild-type human partial length PIK3C2G (M1 to I1446 residues) expressed in mammalian expression system assessed as remaining unbound target protein level at 1000 nM by Kinomescan method relative to control; method in brief: as §3
# [16] = biological target: Ribosomal protein S6 kinase alpha-5 (Homo sapiens) (UniProt O75582); assay: Binding affinity to wild-type human partial length N-terminal RPS6KA5 kinase domain 1 expressed in bacterial expression system assessed as remaining unbound target protein level at 1000 nM by Kinomescan method relative to control
# Ribosomal protein S6 kinase alpha-5 (Homo sapiens), sequence (O75582 whole entry, looked up, the tested form may be a part): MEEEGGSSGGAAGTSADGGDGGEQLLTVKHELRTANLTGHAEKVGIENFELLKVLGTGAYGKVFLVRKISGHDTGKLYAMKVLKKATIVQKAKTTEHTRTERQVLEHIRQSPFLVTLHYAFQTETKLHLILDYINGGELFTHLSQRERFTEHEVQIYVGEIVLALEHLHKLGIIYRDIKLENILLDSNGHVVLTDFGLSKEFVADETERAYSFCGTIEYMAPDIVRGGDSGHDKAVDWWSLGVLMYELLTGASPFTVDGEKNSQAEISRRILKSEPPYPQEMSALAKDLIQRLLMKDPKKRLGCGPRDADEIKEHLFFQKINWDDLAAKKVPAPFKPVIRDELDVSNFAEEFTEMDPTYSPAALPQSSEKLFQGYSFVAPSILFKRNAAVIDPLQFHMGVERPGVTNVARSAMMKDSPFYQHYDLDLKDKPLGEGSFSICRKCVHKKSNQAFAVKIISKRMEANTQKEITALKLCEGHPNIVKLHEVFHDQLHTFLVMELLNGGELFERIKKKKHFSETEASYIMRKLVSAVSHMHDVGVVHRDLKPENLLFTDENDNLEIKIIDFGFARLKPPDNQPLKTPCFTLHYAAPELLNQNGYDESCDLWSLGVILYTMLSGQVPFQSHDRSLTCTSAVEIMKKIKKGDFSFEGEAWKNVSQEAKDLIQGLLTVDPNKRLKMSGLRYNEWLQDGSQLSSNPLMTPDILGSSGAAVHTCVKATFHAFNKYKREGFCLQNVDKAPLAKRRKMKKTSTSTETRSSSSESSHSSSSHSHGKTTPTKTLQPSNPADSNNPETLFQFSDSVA
# [17] = biological target: Serine/threonine-protein kinase TBK1 (Homo sapiens) (UniProt Q9UHD2); assay: Binding affinity to wild-type human full length TBK1 (M1 to L729 residues) expressed in mammalian expression system assessed as remaining unbound target protein level at 1000 nM by Kinomescan method relative to control; method in brief: as §4
# [18] = biological target: Tyrosine-protein kinase receptor Tie-1 (Homo sapiens) (UniProt P35590); assay: Binding affinity to wild-type human partial length TIE1 (T819 to A1138 residues) expressed in bacterial expression system assessed as remaining unbound target protein level at 1000 nM by Kinomescan method relative to control
# [19] = biological target: Serine/threonine-protein kinase TNNI3K (Homo sapiens) (UniProt Q59H18); assay: Binding affinity to wild-type human full length TNNI3K (M1 to S835 residues) expressed in bacterial expression system assessed as remaining unbound target protein level at 1000 nM by Kinomescan method relative to control; method in brief: as §4
# Serine/threonine-protein kinase TNNI3K (Homo sapiens), sequence (Q59H18 whole entry, the tested form may be a part): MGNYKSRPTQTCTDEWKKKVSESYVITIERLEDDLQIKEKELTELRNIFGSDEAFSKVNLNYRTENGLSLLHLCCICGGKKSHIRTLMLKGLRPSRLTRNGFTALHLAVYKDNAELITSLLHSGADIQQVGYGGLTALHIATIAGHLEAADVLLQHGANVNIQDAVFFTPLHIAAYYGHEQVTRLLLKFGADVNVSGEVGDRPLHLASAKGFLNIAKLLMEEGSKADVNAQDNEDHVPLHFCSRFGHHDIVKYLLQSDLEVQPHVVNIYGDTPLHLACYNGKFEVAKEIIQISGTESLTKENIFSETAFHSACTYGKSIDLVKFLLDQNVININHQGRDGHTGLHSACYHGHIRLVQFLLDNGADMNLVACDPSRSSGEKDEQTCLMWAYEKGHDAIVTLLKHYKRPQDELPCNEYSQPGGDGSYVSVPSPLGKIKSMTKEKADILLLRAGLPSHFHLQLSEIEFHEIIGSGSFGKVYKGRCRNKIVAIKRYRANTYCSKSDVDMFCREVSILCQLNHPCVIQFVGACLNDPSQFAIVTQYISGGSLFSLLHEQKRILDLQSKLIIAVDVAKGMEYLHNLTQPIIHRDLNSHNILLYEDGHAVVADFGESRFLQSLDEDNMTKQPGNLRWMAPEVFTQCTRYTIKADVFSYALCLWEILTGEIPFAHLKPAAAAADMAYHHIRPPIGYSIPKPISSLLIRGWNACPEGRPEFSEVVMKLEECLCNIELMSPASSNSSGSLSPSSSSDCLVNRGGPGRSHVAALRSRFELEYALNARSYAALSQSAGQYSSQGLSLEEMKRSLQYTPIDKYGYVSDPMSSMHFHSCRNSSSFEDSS
# [20] = biological target: Vascular endothelial growth factor receptor 2 (Homo sapiens, UniProt P35968); assay: Binding affinity to wild-type human partial length VEGFR2 (R787 to P1253 residues) expressed in mammalian expression system assessed as remaining unbound target protein level at 1000 nM by Kinomescan method relative to control; conditions: read-out: Activity
# Vascular endothelial growth factor receptor 2, sequence (P35968 whole entry, the tested form may be a part): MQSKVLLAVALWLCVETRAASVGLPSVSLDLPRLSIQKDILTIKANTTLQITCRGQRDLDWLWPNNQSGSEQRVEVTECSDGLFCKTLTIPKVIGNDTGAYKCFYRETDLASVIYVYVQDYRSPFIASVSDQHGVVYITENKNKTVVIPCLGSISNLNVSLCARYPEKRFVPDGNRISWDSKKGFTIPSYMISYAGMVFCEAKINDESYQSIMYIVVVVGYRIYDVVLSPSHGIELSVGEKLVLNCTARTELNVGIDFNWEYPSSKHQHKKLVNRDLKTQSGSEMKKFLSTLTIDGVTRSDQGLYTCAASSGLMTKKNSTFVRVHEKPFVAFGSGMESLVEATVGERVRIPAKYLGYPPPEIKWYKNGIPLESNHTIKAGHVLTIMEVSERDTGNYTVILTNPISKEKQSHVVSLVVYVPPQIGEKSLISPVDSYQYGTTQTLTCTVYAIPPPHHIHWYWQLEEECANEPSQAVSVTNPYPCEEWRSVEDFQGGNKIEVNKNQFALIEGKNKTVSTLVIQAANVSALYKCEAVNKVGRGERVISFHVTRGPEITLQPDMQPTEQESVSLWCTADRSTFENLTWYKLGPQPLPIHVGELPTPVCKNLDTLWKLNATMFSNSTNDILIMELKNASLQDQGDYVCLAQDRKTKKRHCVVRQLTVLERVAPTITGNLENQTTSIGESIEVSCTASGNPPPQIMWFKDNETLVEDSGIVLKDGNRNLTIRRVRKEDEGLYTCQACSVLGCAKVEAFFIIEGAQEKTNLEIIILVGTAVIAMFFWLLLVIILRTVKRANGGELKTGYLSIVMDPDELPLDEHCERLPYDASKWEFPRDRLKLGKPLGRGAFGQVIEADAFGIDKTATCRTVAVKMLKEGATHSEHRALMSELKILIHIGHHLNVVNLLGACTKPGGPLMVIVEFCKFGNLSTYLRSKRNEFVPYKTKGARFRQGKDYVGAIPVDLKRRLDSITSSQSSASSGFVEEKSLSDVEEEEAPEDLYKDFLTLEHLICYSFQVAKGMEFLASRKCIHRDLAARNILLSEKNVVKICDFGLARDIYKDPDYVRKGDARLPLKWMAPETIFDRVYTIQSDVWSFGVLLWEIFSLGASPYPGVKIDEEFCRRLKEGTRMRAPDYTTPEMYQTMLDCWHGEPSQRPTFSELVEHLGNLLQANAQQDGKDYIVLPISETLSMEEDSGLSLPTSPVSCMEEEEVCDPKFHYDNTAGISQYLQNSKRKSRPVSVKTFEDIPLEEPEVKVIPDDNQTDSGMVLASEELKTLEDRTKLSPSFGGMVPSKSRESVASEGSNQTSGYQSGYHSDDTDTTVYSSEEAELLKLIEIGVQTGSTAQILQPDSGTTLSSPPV
smiles,measurement,setting,value
COCCN[C@H]1CC[C@H](Nc2cc(-c3csc(NCC4(C#N)CCOCC4)n3)c(Cl)cn2)CC1,GI50,[1],12 nM
same,Tmax,[2],3.33 h
same,AUC(0-t),[3],625 ng·h/mL
same,Activity,[4],90%
same,Activity,[5],93%
same,Activity,[6],81%
same,Activity,[7],79%
same,Activity,[8],84%
same,Activity,[9],88%
same,Activity,[10],100%
same,Activity,[11],57%
same,Activity,[12],99%
same,Activity,[13],99%
same,Activity,[14],91%
same,Activity,[15],80%
same,Activity,[16],100%
same,Activity,[17],86%
same,Activity,[18],80%
same,Activity,[19],95%
same,activity at 1 µM,[20],98%

# — ChEMBL document CHEMBL4261600 (Eur J Med Chem, 2018)
